Laboratory results published in ChEMBL document CHEMBL3272287, “Synthesis and biological activity of new 2-substituted analogs of fluphenazine” (1976).

Assays:
Assay type in all cases: functional
Rattus norvegicus [1] = assay: Cataleptogenic potency in im dosed albino rat assessed as reversal of imposed position administered 4 doses at quarter log intervals measured 60 to 180 mins post dose
Summary of the method: (§1)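 Male albino rats (about 180 g average), groups of six, each given a single intramuscular injection into the gastrocnemius, about 0.1 ml/kg. Saline-injected controls. One observer scored forepaw-elevation catalepsy. CD50 was the dose giving 50% of the maximum catalepsy score (9 of 18 points), estimated by probit analysis. Doses were expressed as free base. Relative potency was calculated against fluphenazine as 1.0.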

Mus musculus [2] = assay: Cataleptogenic potency in iv dosed albino mouse assessed as reversal of imposed position administered 4 doses at quarter log intervals measured 60 to 180 mins post dose
Summary of the method: (§2)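 Male albino mice (20–25 g), six per dose, given intravenous aqueous solutions (PEG 200 for one analog). Distilled water served as the negative control. About four doses were spaced at quarter-log intervals, chosen from a preliminary gross observation screen. At 60, 120 and 180 min, mice were placed with forepaws elevated 5 cm and each forepaw was scored, maximum 3. Three observers scored the mice. CD50 came from probit analysis, with doses as free base. Relative potency was calculated against fluphenazine as 1.0.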

Rattus norvegicus [3] = assay: Cataleptogenic potency in im dosed albino rat assessed as reversal of imposed position administered 4 doses at quarter log intervals measured 60 to 180 mins post dose relative to fluphenazine; summary of the method: as §1
Mus musculus [4] = assay: Cataleptogenic potency in iv dosed albino mouse assessed as reversal of imposed position administered 4 doses at quarter log intervals measured 60 to 180 mins post dose relative to fluphenazine; summary of the method: as §2

Row | Structure (SMILES) | ED50 (Rattus norvegicus [1]) [µmol/kg] | ED50 (Mus musculus [2]) [µmol/kg] | Ratio (Rattus norvegicus [3]) | Ratio (Mus musculus [4])
1 | O=[N+]([O-])c1ccc2c(c1)N(CCCN1CCN(CCO)CC1)c1ccccc1S2 | 0.17 | 2.2 | 3.2 | 0.92
2 | N#CC(C#N)=Cc1ccc2c(c1)N(CCCN1CCN(CCO)CC1)c1ccccc1S2 | – | 28 | – | 0.078
3 | O=[N+]([O-])/C=C/c1ccc2c(c1)N(CCCN1CCN(CCO)CC1)c1ccccc1S2 | – | > 57 | – | <0.011
4 | N#Cc1ccc2c(c1)N(CCCN1CCN(CCO)CC1)c1ccccc1S2 | 0.61 | 0.41 | 0.65 | 0.7
5 | OCCN1CCN(CCCN2c3ccccc3Sc3ccc(C(F)(F)F)cc32)CC1 [FLUPHENAZINE] | 0.39 | 0.29 | – | –
